Common to all, as to type: functional
Experiment [1] relates to Mycobacterium tuberculosis. Kind of experiment: Antituberculosis activity against Mycobacterium tuberculosis. Summed up:
(§1)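 M. tuberculosis H37Rv grown in Middlebrook 7H9 with 10% OADC and 0.5% glycerol, adjusted to McFarland 1.0. Compounds were dissolved in DMF as stocks and tested at final levels of 1.56, 3.12, 6.25, 12.5, 25 and 50 in 96-well REMA. Controls were DMF-only, growth, rifampicin and isoniazid. After 7 days at 37 °C, 0.01% resazurin was added for 24 h and the colour change read.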

Another experiment has as its system Staphylococcus aureus. Kind of experiment: Antibacterial activity against Staphylococcus aureus ATCC 25923 after 3 to 4 days by serial plate dilution method. To be noted: for MIC: Staphylococcus aureus, ATCC 25923.
The subject of experiment [2] is Mycobacterium tuberculosis. Description: Antituberculosis activity against Mycobacterium tuberculosis at MIC concentration after 7 days using resazurin dye by broth microdilution assay. Summed up: as §1
A general note: The colour change of resazurin is a common sign of viable cells or microbes.

In a further experiment the test system is Pseudomonas aeruginosa. Kind of experiment: Antibacterial activity against Pseudomonas aeruginosa ATCC 27853 after 3 to 4 days by serial plate dilution method. As to conditions: for MIC: Pseudomonas aeruginosa, ATCC 27853.
Experiment [3] has as its system Mycobacterium tuberculosis. Kind of experiment: Antituberculosis activity against Mycobacterium tuberculosis H37Rv ATCC 27294 after 7 days using resazurin dye by broth microdilution assay. As to conditions: H37Rv ATCC 27294, 168 h. The essentials: as §1
A further experiment concerns Klebsiella pneumoniae. Description: Antibacterial activity against recultured Klebsiella pneumoniae after 3 to 4 days by serial plate dilution method. To be noted: for MIC: Klebsiella pneumoniae.
The test system of a further experiment is Escherichia coli. Description: Antibacterial activity against Escherichia coli ATCC 25922 after 3 to 4 days by serial plate dilution method. To be noted: for MIC: Escherichia coli, ATCC 25922.

Molecules are shown by their SMILES. Values after ≈ are worked out from the molar mass of the structure shown. Some results are limits rather than exact numbers.

Usually MIC stands for the lowest concentration found to suppress growth. Regarding `OC(c1cc(C(F)(F)F)nc2c(C(F)(F)F)cccc12)C1CCCCN1` (stereo unspecified) [MEFLOQUINE], the MIC in experiment [1] is 25 mg/L (≈ 66.1 µM).

`FC(F)(F)Oc1cccc(/C=N/Nc2cc(C(F)(F)F)nc3c(C(F)(F)F)cccc23)c1`: the “diameter of the inhibition zone (DIZ)” value in the experiment on Staphylococcus aureus was 21 mm; in the experiment on Pseudomonas aeruginosa, 26 mm; in the experiment on Klebsiella pneumoniae, 20 mm; with Escherichia coli, 24 mm. In addition, the minimum inhibitory concentration (MIC) in the experiment on Staphylococcus aureus is 6.25 mg/L (≈ 13.4 µM); in the experiment on Pseudomonas aeruginosa, 6.25 mg/L (≈ 13.4 µM); in experiment [3], 12.5 µM (≈ 5.84 µg/mL); in the experiment on Klebsiella pneumoniae, 6.25 mg/L (≈ 13.4 µM); with Escherichia coli it was 6.25 mg/L (≈ 13.4 µM). Further, the “inhibition (INH)” value in experiment [2] is reported as below 90%.

For the compound `Cn1cc(Cl)c(/C=N/Nc2cc(C(F)(F)F)nc3c(C(F)(F)F)cccc23)n1`, the “diameter of the inhibition zone (DIZ)” value is 22 mm in the experiment on Staphylococcus aureus, 28 mm in the experiment on Pseudomonas aeruginosa, 18 mm in the experiment on Klebsiella pneumoniae and 24 mm with Escherichia coli. Moreover, the minimal inhibitory concentration (MIC) in the experiment on Staphylococcus aureus came to 6.25 mg/L (≈ 14.8 µM); in the experiment on Pseudomonas aeruginosa, 6.25 mg/L (≈ 14.8 µM); in experiment [3] it was 6.25 µM (≈ 2.64 µg/mL); with Klebsiella pneumoniae, 6.25 mg/L (≈ 14.8 µM); in the experiment on Escherichia coli it was 6.25 mg/L (≈ 14.8 µM). Moreover, in experiment [2], the “inhibition (INH)” value was found to be 95%.

For the compound `COc1ccc(/C=N/Nc2cc(C(F)(F)F)nc3c(C(F)(F)F)cccc23)cc1O`, the “diameter of the inhibition zone (DIZ)” value in the experiment with Staphylococcus aureus was determined as 14 mm; in the experiment on Pseudomonas aeruginosa it was 15 mm; in the experiment with Klebsiella pneumoniae, 12 mm; in the experiment on Escherichia coli, 13 mm. The MIC against Staphylococcus aureus was determined as 12.5 mg/L (≈ 29.1 µM); in the experiment with Pseudomonas aeruginosa, 12.5 mg/L (≈ 29.1 µM); in experiment [3], 12.5 µM (≈ 5.37 µg/mL); with Klebsiella pneumoniae it was 12.5 mg/L (≈ 29.1 µM); with Escherichia coli, 12.5 mg/L (≈ 29.1 µM). Also, the “inhibition (INH)” value in experiment [2] is recorded as below 90%.

Take `Cn1cccc1/C=N/Nc1cc(C(F)(F)F)nc2c(C(F)(F)F)cccc12`: the “diameter of the inhibition zone (DIZ)” value with Staphylococcus aureus amounted to 22 mm; in the experiment with Pseudomonas aeruginosa, 24 mm; in the experiment with Klebsiella pneumoniae, 21 mm; in the experiment on Escherichia coli, 20 mm. For the same compound, the MIC in the experiment with Staphylococcus aureus turned out to be 6.25 mg/L (≈ 16.2 µM); in the experiment on Pseudomonas aeruginosa, 6.25 mg/L (≈ 16.2 µM); in experiment [3], 12.5 µM (≈ 4.83 µg/mL); with Klebsiella pneumoniae it was 6.25 mg/L (≈ 16.2 µM); against Escherichia coli, 6.25 mg/L (≈ 16.2 µM). Moreover, the “inhibition (INH)” value in experiment [2] was below 90%.

On to `COc1ccc(/C=N/Nc2cc(C(F)(F)F)nc3c(C(F)(F)F)cccc23)c(F)c1`, for which the “diameter of the inhibition zone (DIZ)” value with Staphylococcus aureus stood at 23 mm; in the experiment on Pseudomonas aeruginosa, 24 mm; in the experiment with Klebsiella pneumoniae it was 22 mm; with Escherichia coli, 25 mm. The minimal inhibitory concentration (MIC) against Staphylococcus aureus turned out to be 6.25 mg/L (≈ 14.5 µM); against Pseudomonas aeruginosa, 6.25 mg/L (≈ 14.5 µM); in experiment [3] it was 6.25 µM (≈ 2.7 µg/mL); against Klebsiella pneumoniae, 6.25 mg/L (≈ 14.5 µM); against Escherichia coli, 6.25 mg/L (≈ 14.5 µM). Moreover, the “inhibition (INH)” value in experiment [2] stood at 95%.

For `FC(F)(F)c1cc(N/N=C/C2CCCCC2)c2cccc(C(F)(F)F)c2n1`, the “diameter of the inhibition zone (DIZ)” value with Staphylococcus aureus is on record as 24 mm; in the experiment with Pseudomonas aeruginosa it was 23 mm; in the experiment on Klebsiella pneumoniae, 19 mm; with Escherichia coli, 25 mm. Further, the MIC stood at 6.25 mg/L (≈ 16.1 µM) against Staphylococcus aureus; 6.25 mg/L (≈ 16.1 µM) against Pseudomonas aeruginosa; 6.25 µM (≈ 2.43 µg/mL) in experiment [3]; 6.25 mg/L (≈ 16.1 µM) against Klebsiella pneumoniae; 6.25 mg/L (≈ 16.1 µM) against Escherichia coli. Further, in experiment [2], the “inhibition (INH)” value is given as 95%.

As for `O=C(NNc1cc(C(F)(F)F)nc2c(C(F)(F)F)cccc12)Nc1ccc(F)cc1`, the “diameter of the inhibition zone (DIZ)” value was 10 mm in the experiment with Staphylococcus aureus, 14 mm with Pseudomonas aeruginosa, below 10 mm in the experiment with Klebsiella pneumoniae and 10 mm in the experiment with Escherichia coli. Further, the MIC in the experiment with Staphylococcus aureus was determined as 12.5 mg/L (≈ 28.9 µM); against Pseudomonas aeruginosa, 12.5 mg/L (≈ 28.9 µM); in experiment [3], 12.5 µM (≈ 5.4 µg/mL); against Klebsiella pneumoniae, 50 mg/L (≈ 116 µM); against Escherichia coli it was 12.5 mg/L (≈ 28.9 µM). The “inhibition (INH)” value in experiment [2] is on record as below 90%.

Regarding `Cn1nnc2cc(/C=N/Nc3cc(C(F)(F)F)nc4c(C(F)(F)F)cccc34)ccc21`, the “diameter of the inhibition zone (DIZ)” value is on record as 22 mm in the experiment on Staphylococcus aureus, 24 mm in the experiment on Pseudomonas aeruginosa, 21 mm in the experiment with Klebsiella pneumoniae and 20 mm in the experiment with Escherichia coli. Moreover, the MIC worked out at 6.25 mg/L (≈ 14.3 µM) in the experiment with Staphylococcus aureus; 6.25 mg/L (≈ 14.3 µM) in the experiment with Pseudomonas aeruginosa; 12.5 µM (≈ 5.48 µg/mL) in experiment [3]; 6.25 mg/L (≈ 14.3 µM) in the experiment with Klebsiella pneumoniae; 6.25 mg/L (≈ 14.3 µM) with Escherichia coli. In addition, the “inhibition (INH)” value in experiment [2] is recorded as below 90%.

For the compound `FC(F)(F)c1cc(N/N=C/c2cccnc2)c2cccc(C(F)(F)F)c2n1`, the “diameter of the inhibition zone (DIZ)” value in the experiment with Staphylococcus aureus was 22 mm; with Pseudomonas aeruginosa it was 25 mm; in the experiment on Klebsiella pneumoniae, 20 mm; in the experiment with Escherichia coli, 24 mm. Moreover, the MIC is 6.25 mg/L (≈ 16.3 µM) in the experiment on Staphylococcus aureus; 6.25 mg/L (≈ 16.3 µM) in the experiment with Pseudomonas aeruginosa; 12.5 µM (≈ 4.8 µg/mL) in experiment [3]; 6.25 mg/L (≈ 16.3 µM) in the experiment with Klebsiella pneumoniae; 6.25 mg/L (≈ 16.3 µM) against Escherichia coli. Also, the “inhibition (INH)” value in experiment [2] is reported as below 90%.

Take `Cc1cc(C)cc(NC(=O)NNc2cc(C(F)(F)F)nc3c(C(F)(F)F)cccc23)c1`: the “diameter of the inhibition zone (DIZ)” value in the experiment with Staphylococcus aureus is 23 mm; in the experiment on Pseudomonas aeruginosa it was 24 mm; in the experiment on Klebsiella pneumoniae, 22 mm; with Escherichia coli, 20 mm. For the same compound, the MIC against Staphylococcus aureus stood at 6.25 mg/L (≈ 14.1 µM); against Pseudomonas aeruginosa it was 6.25 mg/L (≈ 14.1 µM); in experiment [3] it was 6.25 µM (≈ 2.76 µg/mL); in the experiment with Klebsiella pneumoniae, 6.25 mg/L (≈ 14.1 µM); in the experiment with Escherichia coli, 6.25 mg/L (≈ 14.1 µM). Besides, the “inhibition (INH)” value in experiment [2] is recorded as 95%.

Take `FC(F)C(F)(F)Oc1cccc(/C=N/Nc2cc(C(F)(F)F)nc3c(C(F)(F)F)cccc23)c1`: the “diameter of the inhibition zone (DIZ)” value was determined as 22 mm in the experiment with Staphylococcus aureus, 26 mm with Pseudomonas aeruginosa, 18 mm with Klebsiella pneumoniae and 21 mm with Escherichia coli. The MIC with Staphylococcus aureus was found to be 6.25 mg/L (≈ 12.5 µM); against Pseudomonas aeruginosa it was 6.25 mg/L (≈ 12.5 µM); in experiment [3], 12.5 µM (≈ 6.24 µg/mL); in the experiment on Klebsiella pneumoniae, 6.25 mg/L (≈ 12.5 µM); with Escherichia coli, 6.25 mg/L (≈ 12.5 µM). Moreover, the “inhibition (INH)” value in experiment [2] was below 90%.

Regarding `COc1ccccc1NC(=O)NNc1cc(C(F)(F)F)nc2c(C(F)(F)F)cccc12`, the “diameter of the inhibition zone (DIZ)” value was found to be 21 mm in the experiment with Staphylococcus aureus, 22 mm in the experiment on Pseudomonas aeruginosa, 18 mm with Klebsiella pneumoniae and 24 mm with Escherichia coli. Further, the MIC in the experiment with Staphylococcus aureus amounted to 6.25 mg/L (≈ 14.1 µM); in the experiment on Pseudomonas aeruginosa, 6.25 mg/L (≈ 14.1 µM); in experiment [3], 12.5 µM (≈ 5.55 µg/mL); in the experiment with Klebsiella pneumoniae, 6.25 mg/L (≈ 14.1 µM); against Escherichia coli, 6.25 mg/L (≈ 14.1 µM). In addition, the “inhibition (INH)” value in experiment [2] is below 90%.

For `FC(F)(F)c1cc(N/N=C/c2c[nH]cn2)c2cccc(C(F)(F)F)c2n1`, the “diameter of the inhibition zone (DIZ)” value was determined as 24 mm in the experiment with Staphylococcus aureus, 23 mm in the experiment with Pseudomonas aeruginosa, 18 mm in the experiment on Klebsiella pneumoniae and 25 mm in the experiment with Escherichia coli. In addition, the MIC in the experiment with Staphylococcus aureus worked out at 6.25 mg/L (≈ 16.7 µM); against Pseudomonas aeruginosa, 6.25 mg/L (≈ 16.7 µM); in experiment [3], 3.12 µM (≈ 1.16 µg/mL); with Klebsiella pneumoniae, 6.25 mg/L (≈ 16.7 µM); against Escherichia coli, 6.25 mg/L (≈ 16.7 µM). For the same compound, in experiment [2], the “inhibition (INH)” value came out at 99%.

For the compound `Cc1cccc2c(/C=N/Nc3cc(C(F)(F)F)nc4c(C(F)(F)F)cccc34)c[nH]c12`, the “diameter of the inhibition zone (DIZ)” value in the experiment on Staphylococcus aureus was 24 mm; in the experiment with Pseudomonas aeruginosa, 24 mm; in the experiment with Klebsiella pneumoniae it was 19 mm; in the experiment on Escherichia coli, 27 mm. For the same compound, the MIC came to 6.25 mg/L (≈ 14.3 µM) against Staphylococcus aureus; 6.25 mg/L (≈ 14.3 µM) with Pseudomonas aeruginosa; 6.25 µM (≈ 2.73 µg/mL) in experiment [3]; 6.25 mg/L (≈ 14.3 µM) with Klebsiella pneumoniae; 6.25 mg/L (≈ 14.3 µM) with Escherichia coli. In experiment [2], the “inhibition (INH)” value came to 95%.

Values taken from ChEMBL document CHEMBL1208682, “New quinoline derivatives: synthesis and investigation of antibacterial and antituberculosis properties” (2010).
